{"data": "Published values gathered from unrelated publications", "target": "Tyrosine-protein kinase TXK (TXK, Homo sapiens, UniProt P42681)", "One construct used (P42681 1-527)": "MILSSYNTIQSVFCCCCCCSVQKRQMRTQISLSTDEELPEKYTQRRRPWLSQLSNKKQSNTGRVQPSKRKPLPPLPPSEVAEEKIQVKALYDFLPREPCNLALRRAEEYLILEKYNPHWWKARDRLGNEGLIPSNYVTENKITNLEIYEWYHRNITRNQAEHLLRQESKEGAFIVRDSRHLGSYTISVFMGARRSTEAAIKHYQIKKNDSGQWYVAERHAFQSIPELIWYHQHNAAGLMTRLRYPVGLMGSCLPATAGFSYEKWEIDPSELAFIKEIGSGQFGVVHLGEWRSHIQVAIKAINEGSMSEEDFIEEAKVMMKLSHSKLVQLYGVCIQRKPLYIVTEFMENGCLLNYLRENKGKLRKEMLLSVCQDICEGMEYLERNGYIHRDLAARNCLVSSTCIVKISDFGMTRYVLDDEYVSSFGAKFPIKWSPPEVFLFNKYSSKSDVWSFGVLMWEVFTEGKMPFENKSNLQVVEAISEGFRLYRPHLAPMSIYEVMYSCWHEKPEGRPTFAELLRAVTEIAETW", "note": "Protocols differ between the studies behind these lines."}
{"SMILES": "C[C@@H](c1cccc(C#N)c1)n1cc(Cl)cc(C(N)=O)c1=N", "assay": "binding, competition with immobilised ligand", "setting": "1 µM", "remaining binding": "68%"}
{"SMILES": "C[C@@H](c1ccc(-n2cnc3c(N)ncnc32)cc1)N1CCc2nn(C)c(Cc3ccccc3)c2C1=O", "assay": "binding, competition with immobilised ligand", "setting": "0.1 µM", "remaining binding": "73%"}
{"SMILES": "C[C@H]1CCN(c2nccc(-c3cnn4ncccc34)n2)C1", "assay": "binding", "setting": "1 µM", "remaining binding": "90%"}
{"SMILES": "COc1ncc2cc3ccccc3nc2c1C#N", "assay": "binding, competition with immobilised ligand", "setting": "5 µM", "remaining binding": "93%"}
{"SMILES": "CCOCCn1cc(C(=O)Nc2ccc(-n3nc(-c4cccnc4)cc3C(F)(F)F)cn2)ccc1=O", "assay": "binding, competition with immobilised ligand", "setting": "1 µM", "remaining binding": "81%"}
{"SMILES": "N[C@@H]1CCN(c2nccc(-c3cnn4ncccc34)n2)C1", "assay": "binding", "setting": "1 µM", "remaining binding": "100%"}
{"SMILES": "C=CC(=O)N1CCC(C(=O)NCC(=O)N2CCN(c3nc(-c4cnc(N)nc4C(F)F)nc(N4CCOCC4)n3)CC2)CC1", "assay": "binding, competition with immobilised ligand", "setting": "1 µM", "remaining binding": "100%"}
{"SMILES": "FC(F)(F)Oc1cccc(-c2cnc3ccc(-c4ccncc4)nn23)c1", "assay": "binding, competition with immobilised ligand", "setting": "5 µM", "remaining binding": "55%"}
{"SMILES": "F[C@@H]1CCN(c2nccc(-c3cnn4ncccc34)n2)C1", "assay": "binding", "setting": "1 µM", "remaining binding": "73%"}
{"SMILES": "c1cncc(-c2cccc(Nc3nccc(NC4CCCCC4)n3)c2)c1", "assay": "binding, competition with immobilised ligand", "setting": "10 µM", "remaining binding": "20%"}
{"SMILES": "CN(C)c1nccc(-c2cnn3ncccc23)n1", "assay": "binding", "setting": "1 µM", "remaining binding": "100%"}
{"SMILES": "Cc1c(NC(=O)c2cc(C(N)=O)nc3cc(F)ccc23)c(C(F)(F)F)nn1Cc1ccc(C(C)(C)C)cc1", "assay": "cell-free assay, competition with immobilised ligand", "setting": "1 µM", "remaining binding": "100%"}
{"SMILES": "Cc1cnc(Nc2ccc(C(=O)N3CCC(N4CCCC4)CC3)cc2)nc1-c1cc2ccccc2s1", "assay": "binding, competition with immobilised ligand", "setting": "1 µM", "remaining binding": "59%"}
{"SMILES": "CN(C)c1nccc(-c2cnc3ncccn23)n1", "assay": "binding", "setting": "1 µM", "remaining binding": "98%"}
{"SMILES": "O=C(c1ccc(Nc2nccc(-c3cc4ccccc4s3)n2)cc1)N1CCC(N2CCCC2)CC1", "assay": "binding, competition with immobilised ligand", "setting": "1 µM", "remaining binding": "92%"}
{"SMILES": "O=C(NCC1CCOCC1)c1n[nH]cc1NC(=O)c1c(F)cccc1F", "assay": "binding, competition with immobilised ligand", "setting": "1 µM", "remaining binding": "100%"}
{"SMILES": "Cc1cc(-n2nc(Cc3cc(F)cc(C(F)(F)F)c3)nc2C)ccc1C(N)=O", "assay": "binding, competition with immobilised ligand", "setting": "1 µM", "remaining binding": "84%"}
{"SMILES": "COc1cnc(Nc2cccc(S(N)(=O)=O)c2)nc1N1CCN(c2ccccc2)CC1", "assay": "binding, competition with immobilised ligand", "setting": "1 µM", "remaining binding": "100%"}
{"SMILES": "CC(=O)c1c(NS(C)(=O)=O)c2cc(-c3ccc(Cl)cc3)c(-c3ccc(Cl)cc3Cl)nc2n(C)c1=O", "assay": "cell-free assay, competition with immobilised ligand", "setting": "1 µM", "remaining binding": "100%"}
{"SMILES": "O=C(c1ccc(Nc2ncc(Cl)c(-c3cc4ccccc4s3)n2)cc1)N1CCC(N2CCCC2)CC1", "assay": "binding, competition with immobilised ligand", "setting": "1 µM", "remaining binding": "71%"}
{"SMILES": "CN(C)c1ncc(F)c(-c2cnn3ncccc23)n1", "assay": "binding", "setting": "1 µM", "remaining binding": "100%"}
{"SMILES": "CCc1ccccc1C(=O)Nc1n[nH]c2c(C)c(F)c(C3C(C#N)=C(C)N(C)C(C)=C3C#N)cc12", "assay": "binding, competition with immobilised ligand", "setting": "1 µM", "remaining binding": "84%"}
